Screening results: PubChem BioAssay, The Scripps Research Institute Molecular Screening Center
TAAR1 antag = antagonists of human TAAR1; 1.5% of 360,000 active; CHO RD-HGA16 TAAR1, Fluo-8 calcium fluorescence, antagonist; Q96RJ0; inhibition, % at 3 µM;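 active means inhibition above a per-plate cutoff, the mean inhibition of test compounds on that plate plus 3 SD, cut at about 49% in these data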
Target sequence (Q96RJ0 whole entry, looked up): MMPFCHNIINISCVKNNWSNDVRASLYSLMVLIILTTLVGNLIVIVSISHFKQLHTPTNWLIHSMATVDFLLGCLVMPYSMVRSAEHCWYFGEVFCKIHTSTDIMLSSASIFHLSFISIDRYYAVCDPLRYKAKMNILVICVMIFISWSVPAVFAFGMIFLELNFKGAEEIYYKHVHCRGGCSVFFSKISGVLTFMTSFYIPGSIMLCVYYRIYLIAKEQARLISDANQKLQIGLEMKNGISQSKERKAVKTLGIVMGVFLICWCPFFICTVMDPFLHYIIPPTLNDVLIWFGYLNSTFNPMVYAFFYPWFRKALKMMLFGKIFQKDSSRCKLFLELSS
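Test system: RD-HGA16 CHO cells with stable hTAAR1 and Gα16 / Probe or stimulus: EC80 β-phenethylamine stimulus / Times: seeding 17-24 h prior, 75-min 37 °C, 30-min RT dye loading / Detection: Fluo-8 calcium-sensitive fluorescence / Read-out basis: % inhibition scaled between DMSO and EC80 PEA controls / Repeats: singlicate, one well per test compound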
TAAR1 ag = agonists of human TAAR1 | Q96RJ0 | CHO RD-HGA16 TAAR1, Fluo-8 calcium fluorescence; vehicle wells 0%, saturating PEA agonist 100% | activation, % at 3 µM | 0.99% of 360,000 active | AID 624467;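 active means activation above the mean activation of all test compounds in the run plus 3 SD, cut at about 38% in these data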
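Repeats: no replicates (n 1) | Material: CHO-derived RD-HGA16 cells with stable Gα16 and human TAAR1 | Technique: Kinetic Fluo-8 calcium fluorescence | Schedule: 17-24 h seeding, 75 min 37 °C dye, 30 min RT | Evaluation: % activation from peak over basal fluorescence ratio, DMSO-to-PEA scaled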
M1 PAM = potentiates human M1 receptor response to acetylcholine; P11229; CHO-K1 hM1, Fluo-8 calcium fluorescence, ACh EC20; 0% = ACh EC20, 100% = maximal ACh; activation, % at 3 µM; 0.088% of 360,000 active; AID 588819; in the data active means activation above about 19%, passing the limit was not always enough
M1 antag = human CHRM1 antagonism; P11229; AID 588852; 1.3% of 360,000 active; CHO-K1 hM1, Fluo-8 calcium fluorescence, ACh EC80 antagonist; inhibition, % at 3 µM;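 active means percent inhibition above its own plate's cutoff, namely the mean of that plate's compound wells plus 3 SD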;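 further: peak over basal fluorescence ratio during 140 s after agonist addition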
M1 ag = human M1 muscarinic receptor agonism | AID 588814 | activation, % at 3 µM | CHO-K1 hM1, Fluo-8 calcium fluorescence, agonist mode; 0% DMSO, 100% acetylcholine EC100 | 0.33% of 360,000 active;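 active means activation above the run's mean compound activation plus 3 SD, cut at about 16% in these data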;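 further: peak over basal fluorescence ratio within a 140 s kinetic read after compound addition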
A number is an active result. Sampled rows, rich in hits. Any-hit rate of the full collection: about 3.4%.

Screening O=C(c1cnc(N2CCN(c3ccccn3)CC2)c2ccccc12)N1CCN(c2cccc(Cl)c2)CC1 returned TAAR1 antag 60, TAAR1 ag inactive, M1 PAM inactive, M1 antag inactive and M1 ag inactive.
Cn1nc(C(F)(F)F)c(/C=N/OC(=O)c2ccccc2Cl)c1SCc1ccccc1Cl was read as TAAR1 antag inactive, TAAR1 ag inactive, M1 PAM inactive, M1 antag 33 and M1 ag inactive.
Screening COc1cc(NC(=S)NC2CC(C)(C)NC(C)(C)C2)c(OC)cc1Cl returned TAAR1 antag inactive, TAAR1 ag inactive, M1 PAM inactive, M1 antag inactive and M1 ag 36.
For CC(C)C[C@H]1CN(CCCC[C@@H]2CNC(=O)C(=O)N2Cc2ccccc2)C(=O)C(=O)N1CCC1CCCCC1 the results were TAAR1 antag inactive and TAAR1 ag inactive.
`COc1ccc(C(=O)Nc2cccc(C)c2)cc1S(=O)(=O)N1CCOCC1` gave TAAR1 antag inactive, TAAR1 ag inactive, M1 PAM inactive, M1 antag inactive and M1 ag inactive.
`O=C(NCc1ccccc1Cl)[C@H]1CCCN1C(=O)[C@H]1CCCN1C(=O)c1cccs1` gave TAAR1 antag inactive and TAAR1 ag inactive.
Screening COc1ccccc1N(C)S(=O)(=O)c1ccc(C(=O)NCC(C)C)cc1 returned TAAR1 antag inactive, TAAR1 ag inactive, M1 PAM inactive, M1 antag inactive and M1 ag inactive.
Screening Nc1nc(NCC2CCCO2)nc(NCC2CCCO2)c1[N+](=O)[O-] (stereo unspecified) returned TAAR1 antag inactive, TAAR1 ag inactive, M1 PAM inactive, M1 antag inactive and M1 ag inactive.
For O=C(Nc1cccc2c1CCCC2)c1cc(C2CCCCN2C(=O)CCCc2ccccc2)on1 (stereo unspecified) the results were TAAR1 antag inactive, TAAR1 ag inactive, M1 PAM inactive, M1 antag inactive and M1 ag inactive.
For OC(C#CCCN1CCCCC1)(c1ccccc1)C1CCCCC1 (stereo unspecified) the results were TAAR1 antag inactive, TAAR1 ag inactive, M1 PAM inactive, M1 antag 97.4 and M1 ag inactive.
`COc1ccccc1C(=O)NCC(=O)N1CCN(C/C=C/c2ccccc2)CC1` gave TAAR1 antag inactive, TAAR1 ag inactive, M1 PAM inactive, M1 antag inactive and M1 ag 21.8.
CCN(C(=O)CSc1nnc(-c2ccco2)n1Cc1ccccc1)C1CCS(=O)(=O)C1 (stereo unspecified) was read as TAAR1 antag inactive, TAAR1 ag inactive, M1 PAM 27, M1 antag inactive and M1 ag inactive.
Cc1nc2c(OCc3ccc(Cl)cc3)cccn2c1N(C)C(=O)CCC1CCCC1 was read as TAAR1 antag inactive, TAAR1 ag inactive, M1 PAM inactive, M1 antag inactive and M1 ag inactive.
Brc1cccc(CN2CCN(c3ncc(Cc4ccccc4)cn3)CC2)n1 was read as TAAR1 antag inactive and TAAR1 ag inactive.
`O=c1[nH]ccc2c(O)cccc12` gave TAAR1 antag inactive, TAAR1 ag inactive, M1 PAM inactive, M1 antag inactive and M1 ag 27.
`CCNS(=O)(=O)c1ccc(CCC(=O)NCc2ccccn2)cc1` gave TAAR1 antag inactive, TAAR1 ag inactive, M1 PAM inactive, M1 antag inactive and M1 ag inactive.
Screening Cc1ccc(CONC(=O)c2ccc(Cl)cc2)cc1 returned TAAR1 antag inactive, TAAR1 ag inactive, M1 PAM inactive, M1 antag inactive and M1 ag inactive.
`O=C1NC[C@@H](CCCCN2C[C@H](Cc3ccc(O)cc3)N(CC3CCCCC3)C(=O)C2=O)N(CCC2CCCCC2)C1=O` gave TAAR1 antag inactive and TAAR1 ag 43.
Cc1ccc(-c2cc(C(=O)NCCc3ccc(S(N)(=O)=O)cc3)c3ccccc3n2)cc1 was read as TAAR1 antag 51, TAAR1 ag inactive, M1 PAM inactive, M1 antag inactive and M1 ag inactive.
For COc1cc(C(=O)Oc2cccc(Nc3ncnc4ccccc34)c2)cc(OC)c1OC the results were TAAR1 antag 82.0, TAAR1 ag inactive, M1 PAM inactive, M1 antag 40.9 and M1 ag inactive.
`CCCCCCCCN1C(=O)[C@@H](CC(=O)NCCCCc2ccccc2)C[C@@]2(C(=O)OC)C1=C[C@H](C(C)(C)C)O[C@@H]2C` gave TAAR1 antag inactive and TAAR1 ag inactive.
CCCCCCCCCCCCCCCC[n+]1cccc(C(=O)N(CC)CC)c1 was read as TAAR1 antag inactive, TAAR1 ag inactive, M1 PAM inactive, M1 antag 57 and M1 ag inactive.
`Cc1ccc(NS(=O)(=O)c2ccc(C3CCCCC3)cc2)cc1` gave TAAR1 antag 59.1, TAAR1 ag inactive, M1 PAM inactive, M1 antag inactive and M1 ag inactive.
For CCN(c1ccccc1)S(=O)(=O)c1cc(C(=O)NCC(c2ccc(OC)cc2)N(C)C)ccc1C (stereo unspecified) the results were TAAR1 antag inactive, TAAR1 ag inactive, M1 PAM inactive, M1 antag 55 and M1 ag 36.
CCn1ccnc1CNC(=O)c1ccc2oc(CCCc3ccccc3)nc2c1 was read as TAAR1 antag inactive, TAAR1 ag inactive, M1 PAM inactive, M1 antag 33 and M1 ag inactive.
For CC(C)c1ccc(CNc2ccc3c(c2)ncn3C)cc1 the results were TAAR1 antag inactive, TAAR1 ag inactive, M1 PAM inactive, M1 antag 34.0 and M1 ag inactive.
For CCOC(=O)CNS(=O)(=O)c1cc(-c2nnc(Nc3ccc4c(c3)OCO4)c3ccccc23)ccc1C the results were TAAR1 antag 59.4, TAAR1 ag inactive, M1 PAM inactive, M1 antag inactive and M1 ag inactive.
O=C(CCc1ccccc1)N/N=C/c1cccc(O)c1 was read as TAAR1 antag inactive, TAAR1 ag inactive, M1 PAM inactive, M1 antag inactive and M1 ag inactive.
For COc1ccc(C)cc1S(=O)(=O)N1CCCC(C(=O)NC2CC2)C1 (stereo unspecified) the results were TAAR1 antag inactive, TAAR1 ag inactive, M1 PAM inactive, M1 antag inactive and M1 ag inactive.
`CN1CCN(c2ccc(S(=O)(=O)N3CCCCC3)cc2NC(=O)COc2ccc([N+](=O)[O-])cc2)CC1` gave TAAR1 antag inactive, TAAR1 ag inactive, M1 PAM inactive, M1 antag 32 and M1 ag inactive.
